The list is not random: actives were taken first. Their share in the collection is about 2.5%.
VIM-2 inhibitor = blocks Pseudomonas aeruginosa VIM-2 metallo-beta-lactamase | 290,000 compounds, 0.89% hits | inhibition, % at 5.6 µM | purified VIM-2, nitrocefin hydrolysis, epi-absorbance fluorescence;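 active means inhibition above the mean of all tested compounds plus 3 SD, cutoff set per screening run, cut at about 7.5% in these data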;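 further: red hydrolysis product quenches plate fluorescence so inhibitors raise well fluorescence; 0% = enzyme with DMSO and 100% = DMSO without enzyme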
dFosB activator = enhances mouse delta FosB homodimer DNA binding. P13346. purified delta FosB, TAMRA-CDK5 oligo fluorescence polarization; percent of positive-control signal above neutral wells. activation, % at 25 µM. 340,000 compounds, 0.99% hits. AID 493131;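 active means mean activation above about 17%, with every replicate also reaching it, limit read from the data, passing the limit was not always enough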
Target sequence (P13346 whole entry, looked up): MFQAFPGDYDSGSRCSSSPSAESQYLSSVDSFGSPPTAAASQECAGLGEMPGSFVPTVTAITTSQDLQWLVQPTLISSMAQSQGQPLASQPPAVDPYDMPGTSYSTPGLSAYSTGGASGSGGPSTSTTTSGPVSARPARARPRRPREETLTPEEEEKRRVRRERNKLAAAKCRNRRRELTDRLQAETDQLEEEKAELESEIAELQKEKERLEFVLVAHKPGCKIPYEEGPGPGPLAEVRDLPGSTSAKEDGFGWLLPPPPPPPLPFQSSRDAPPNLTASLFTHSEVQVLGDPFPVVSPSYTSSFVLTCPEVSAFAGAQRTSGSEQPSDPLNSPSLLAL
HTR2A ag = activates the mouse 5-HT2A serotonin receptor | P35363 | CHO-K1 mHTR2A beta-arrestin complementation, luminescence; percent of 30 µM serotonin response | activation, % at 7.6 µM | 360,000 compounds, 0.66% hits;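 active means activation above a run cutoff, the mean activation of all tested compounds plus 3 SD, cut at about 14% in these data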;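 further: 0% = plate median of compound wells and 100% = 30 µM serotonin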
IMP-1 inhibitor = blocks Pseudomonas aeruginosa IMP-1 metallo-beta-lactamase | purified IMP-1, nitrocefin hydrolysis, epi-absorbance fluorescence | inhibition, % at 5.6 µM | 290,000 compounds, 0.45% hits | AID 1556;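 active means inhibition above the mean plus 3 SD of all compounds in the same screening run, cut at about 4.5% in these data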;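 further: 0% = IMP-1 with DMSO and 100% = DMSO wells lacking enzyme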
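assay system = purified recombinant IMP-1 metallo-beta-lactamase enzyme | schedule = 15 min preincubation plus 25 min reaction at 25 °C | signal = Epi-absorbance fluorescence, 480 nm excitation, 530 nm emission | read-out basis = percent inhibition from optical density relative to buffer-blank wells | controls = IMP-1 with DMSO as 0%, enzyme-free DMSO as 100%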
An asterisk follows results filed as active; u = inconclusive; x = no result shown; ! = a repeat was not active.

SMILES | VIM-2 inhibitor | dFosB activator | HTR2A ag | IMP-1 inhibitor
Cc1cc(C(=O)CSc2nnc(-c3ccc(OC(F)F)cc3)o2)c(C)n1Cc1cccs1 | -2 | u | -4 | -5
CCCC(=O)Nc1nnc(-c2ccc(Cl)s2)o1 | -1 | -1 | 27* | -4
Cc1ccc(C2=C(c3ccc([N+](=O)[O-])cc3)C(=O)OC2)cc1C | -2 | -2 | -2 | 13*
CCN(CC)CCCNc1nc2ccccc2c2[nH]c3ccc(OC)cc3c12 | x | 78* | -5 | x
CCOC(=O)N1CCN(C(c2ccccc2)c2sc3nc(C)nn3c2O)CC1 (stereo not drawn) | -3 | -5 | 3 | -3
Cc1cccc(C(=O)NC(=S)Nc2c(C)n(C)n(-c3ccccc3)c2=O)c1 | -2 | -6 | -2 | 1
CCOC(=O)N1CCN(c2nc(-c3ccccc3)c3ccccc3n2)CC1 | -2 | -7 | 3 | -3
Cc1c(C)c2c(OCC(=O)NCc3cccnc3)cc3c(c2oc1=O)CCC(C)(C)O3 | 8.8* | 6 | 6 | -4
Cc1ccc(CNC(=O)C2CCN(S(=O)(=O)c3cccc4nonc34)CC2)cc1 | 0 | 21* | -3 | -3
COc1cccc(NC(=O)Cn2c3ccccc3c3nc4n(c(=O)c32)CCCS4)c1 | 2 | 7 | 5 | 4.8*
COc1cccc(CC2(CO)CCCN(Cc3sc(N4CCCC4)nc3Cl)C2)c1 (stereo not drawn) | -2 | -4 | 1 | -3
CCCN1CCN(CCCNC(=O)c2ccc3c(Cl)c4c(nc3c2)CCCC4)CC1 | 8.4* | -33 | -13 | -3
Cn1c(=O)c2c(SCC(=O)N3CCOCC3)nc(-c3ccccc3F)nc2n(C)c1=O | 7.9* | -15 | 6 | -2
Cn1c(=O)c2sccc2n(Cc2ccccc2)c1=O | -1 | -1 | 0 | -4
Cc1c(OC(C)C(=O)NCCN2CCOCC2)ccc2c3c(c(=O)oc12)CCCC3 (stereo not drawn) | 9.6* | -15 | -7 | -1
O=C1CSC(=S)N1/N=C/c1cccc(C(F)(F)F)c1 | -2 | -9 | 1 | 8.9*
Cc1ccccc1-n1ncc2c1CC(C)(C)CC2NC(=O)CCC(F)(F)F (stereo not drawn) | -1 | -4 | 0 | -3
Cc1ccc(N(CC(=O)NC(C)(C)C)C(=O)CCC(=O)Nc2ccccn2)cc1 | x | x | 5 | x
Cc1c(OC(C)C(=O)NCCCN2CCCC2=O)ccc2c3c(c(=O)oc12)CCCC3 (stereo not drawn) | 10* | -14 | -1 | 0
CCOc1ccc(C(=O)Nc2ccc(N3CCN(C)CC3)cc2)cc1 | 11* | 0 | -5 | -2
O=C(NNC(=O)c1ccc(Oc2cc(Cl)cc(Cl)c2)o1)c1ccccc1 | -4 | 1 | 1 | -5
COc1ccc(-c2c(C#Cc3ccsc3)c3cc(-c4ccc5[nH]ccc5c4)ccc3n2C)cc1 | x | 17* | -3 | x
C=CCn1cc(/C=N/NC(=O)COc2cccc3cccnc23)c2ccccc21 | 9.3* | -7 | -3 | 2
N#CC1=C(SCC(=O)Nc2cccc3cccnc23)NC(=O)C(C#N)C12CCCCC2 (stereo not drawn) | -4 | -5 | 16* | -4
O=C(NCc1ccc2c(c1)OCO2)c1ccc(CS(=O)Cc2ccc(Cl)cc2)o1 (stereo not drawn) | -1 | -6 | 1 | 2
SMILES | VIM-2 inhibitor | dFosB activator | HTR2A ag | IMP-1 inhibitor
CCOc1ccc(C2=Nn3c(nnc3-c3ccccn3)SC2)cc1 | 7.7* | -17 | 3 | -2
Cc1cc(N/N=C/c2ccc3c(c2)OCO3)nc2ccccc12 | -3 | 61* | -1 | -2
O=C(O)c1cc(N/N=C/c2cccc3ccccc23)ccc1Cl | 0 | -5 | 0 | -1
COC(=O)/C=C/CC(C)OS(N)(=O)=O (stereo not drawn) | -1 | 7 | 9 | -1
CCCCCCOC(=O)c1ccc(OC(=O)c2cccnc2)cc1 | -2 | -8 | 22* | -3
Cc1ccc(CNS(=O)(=O)c2ccc(Cl)s2)cc1 | x | x | 9 | x
Cc1oc2c(cc(NS(=O)(=O)c3ccc(C(C)C)cc3)c3ccccc32)c1C(=O)O | 2 | -7 | 4 | 8.9*
O=C(N/N=C/C=C/c1ccc2c(c1)OCO2)c1ccc([N+](=O)[O-])cc1 | -2 | 0 | 3 | -4
O=C(Cc1ccccc1)N/N=C/c1cc(Br)cc(Cl)c1O | -1 | 54* | -1 | -1
Cc1cc(C)c(NC(=O)Cn2cnc3c(oc4ccccc43)c2=O)c(C)c1 | -2 | 52* | 1 | -3
O=C1CN(C(=O)COC(=O)c2ccc(Cl)c(S(=O)(=O)N3CCCCC3)c2)c2ccccc2N1 | x | -15 | -6 | x
Cc1ccc(Oc2ncccc2/C=N/OCc2ccc(Cl)c(Cl)c2)cc1 | 0 | -7 | -3 | 4.7*
O=C(Nn1cnc2ccccc2c1=O)c1ccc(Cl)c([N+](=O)[O-])c1 | -1 | -4 | -2 | -3
O=C1CSC(=S)N1/N=C/c1c(F)cccc1F | -2 | -7 | -7 | 12*
O=C(NNC(=S)Nc1ccccc1)c1cc(-c2cccnc2)nc2ccccc12 | -7 | -23 | -2 | -3
COc1ccccc1C(=O)N/C(=C\c1ccccc1)C(=O)NCc1ccco1 | -1 | -3 | -3 | -1
Cc1cn(-c2cc(C(=O)Nc3ccc(C)c(NC(=O)C(=O)c4c[nH]c5ccccc45)c3)cc(C(F)(F)F)c2)cn1 | x | 13 | 17*! | x
O=C(/C=C/Nc1cccc(C(F)(F)F)c1)C(F)(F)F | 0 | -3 | 2 | 5.9*
CCn1cc(C(=O)C(F)(F)F)c2ccccc21 | -6 | 3 | -6 | -3
CCOC(=O)C1=CCC(c2ccccc2)N(S(=O)(=O)c2ccccc2C)C1 (stereo not drawn) | x | x | -7 | x
O=C1N=c2ccccc2=C1c1sc(Nc2ccc(O)cc2)nc1O | -4 | -3 | -6 | 5.1*
O=C(CCc1ccccc1)N=C1SC2CS(=O)(=O)CC2N1Cc1ccc(F)cc1 (stereo not drawn) | -4 | -1 | 10 | -2
Cc1ccnc(NS(=O)(=O)c2ccc(NC(=O)c3ccccc3F)cc2)n1 | -1 | -2 | 4 | -1
O=C(O)CCCN1C(=O)C2C3CC(C2C1=O)C1C(c2ccccc2)c2sc(=O)[nH]c2SC31 (stereo not drawn) | -1 | -3 | 2 | -2
C[C@@H]1CN([C@H](C)CO)C(=O)CCCn2nncc2CO[C@H]1CN(C)Cc1ccc2cccnc2c1 | x | x | 3 | x
CN[C@@H]1[C@H](O)[C@H](NC)[C@H]2O[C@@]3(O)C(=O)C[C@@H](C)O[C@H]3O[C@@H]2[C@H]1O | -2 | 5 | 16* | -1
Cc1ccc2c(CC(=O)Nc3ccc(N4CCN(C)CC4)cc3C)coc2c1 | -3 | -1 | -8 | 7.0*
OCCCNc1ncnc2c1ncn2[C@H]1CN(C2CCCC2)C[C@@H](CO)O1 | x | x | 8 | x
Cc1ccc(CNC(=O)Cn2nnc(C(=O)Nc3cccc(C)c3C)c2N)cc1 | -4 | 6 | 0 | -1
Cc1nc(Nc2ccc(O)cc2)c2c3c(sc2n1)CCCC3 | 8.4* | -8 | -4 | -4

Screening data deposited in PubChem by several laboratories.
